Reference: ChEMBL document CHEMBL3992547, “Antimicrobial activity of rhodanine-3-acetic acid derivatives” (Bioorg Med Chem, 2017)
In brackets after ≈: the same amount, converted by molar mass. Activity calls are given as the source filed them. The calls are words filed in the database; no cut-off is given here.

Columns and labels:
[1] = system: Mycobacterium tuberculosis; experiment: Antimycobacterial activity against Mycobacterium tuberculosis H37Rv 331/88 measured after 14 days by micromethod; format: functional; details: H37Rv 331/88, 336 h
[2] = system: Mycobacterium tuberculosis; experiment: Antimycobacterial activity against Mycobacterium tuberculosis H37Rv 331/88 measured after 21 days by micromethod; format: functional; details: H37Rv 331/88, 504 h
[3] = system: Mycobacterium avium; experiment: Antimycobacterial activity against Mycobacterium avium 330/88 measured after 14 days by micromethod; format: functional; details: 330/88, 336 h
[4] = system: Mycobacterium avium; experiment: Antimycobacterial activity against Mycobacterium avium 330/88 measured after 21 days by micromethod; format: functional; details: 330/88, 504 h
[5] = system: Mycobacterium kansasii; experiment: Antimycobacterial activity against Mycobacterium kansasii isolate 235/80 after 7 days by micromethod; format: functional; details: isolate 235/80, 168 h
[6] = system: Mycobacterium kansasii; experiment: Antimycobacterial activity against Mycobacterium kansasii isolate 235/80 after 14 days by micromethod; format: functional; details: isolate 235/80, 336 h
[7] = system: Mycobacterium kansasii; experiment: Antimycobacterial activity against Mycobacterium kansasii isolate 235/80 after 21 days by micromethod; format: functional; details: isolate 235/80, 504 h
[8] = system: Mycobacterium kansasii; experiment: Antimycobacterial activity against Mycobacterium kansasii isolate 6509/96 after 7 days by micromethod; format: functional; details: isolate 6509/96, 168 h
[9] = system: Mycobacterium kansasii; experiment: Antimycobacterial activity against Mycobacterium kansasii isolate 6509/96 after 14 days by micromethod; format: functional; details: isolate 6509/96, 336 h
[10] = system: Mycobacterium kansasii; experiment: Antimycobacterial activity against Mycobacterium kansasii isolate 6509/96 after 21 days by micromethod; format: functional; details: isolate 6509/96, 504 h
[11] = Solubility of the compound in Sula's semisynthetic medium up to 1 mM; format: physicochemical
[12] = system: Staphylococcus aureus; experiment: Antibacterial activity against Staphylococcus aureus CCM 4516/08 incubated for 24 hrs under dark condition by microdilution broth assay; format: functional; details: CCM 4516/08, 24 h
Summary of the method: (§1)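 Broth microdilution per M07-A07, modified, in Mueller-Hinton broth adjusted to pH 7.4 (±0.2). Inoculum is prepared in sterile water to McFarland 0.5 (1.5 × 10⁸ CFU/mL). Plates are incubated in the dark at 35 °C in humid air. MIC is read after 24 and 48 h as at least 95% growth reduction versus control (IC₉₅).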

[13] = system: Staphylococcus aureus; experiment: Antibacterial activity against Staphylococcus aureus CCM 4516/08 incubated for 48 hrs under dark condition by microdilution broth assay; format: functional; details: CCM 4516/08, 48 h; summary of the method: as §1
[14] = system: Staphylococcus aureus; experiment: Antibacterial activity against methicillin-resistant Staphylococcus aureus H 5996/08 incubated for 24 hrs under dark condition by microdilution broth assay; format: functional; details: H 5996/08, 24 h
Summary of the method: (§2)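 Microdilution broth method modified per M07-A07, in Mueller-Hinton broth adjusted to pH 7.4 (±0.2). Inoculum made in sterile water to 0.5 McFarland (1.5 × 10⁸ CFU/mL). Plates incubated in the dark at 35 °C in a humid atmosphere, with reads at 24 and 48 h. MIC taken as at least 95% growth reduction (IC₉₅) versus control.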

[15] = system: Staphylococcus aureus; experiment: Antibacterial activity against methicillin-resistant Staphylococcus aureus H 5996/08 incubated for 48 hrs under dark condition by microdilution broth assay; format: functional; details: H 5996/08, 48 h; summary of the method: as §2
[16] = system: Staphylococcus epidermidis; experiment: Antibacterial activity against Staphylococcus epidermidis H 6966/08 incubated for 24 hrs under dark condition by microdilution broth assay; format: functional; details: H 6966/08, 24 h; summary of the method: as §1
[17] = system: Staphylococcus epidermidis; experiment: Antibacterial activity against Staphylococcus epidermidis H 6966/08 incubated for 48 hrs under dark condition by microdilution broth assay; format: functional; details: H 6966/08, 48 h; summary of the method: as §1
[18] = system: Escherichia coli; experiment: Antibacterial activity against Escherichia coli CCM 4517 incubated for 24 hrs under dark condition by microdilution broth assay; format: functional; details: CCM 4517, 24 h; summary of the method: as §1
[19] = system: Escherichia coli; experiment: Antibacterial activity against Escherichia coli CCM 4517 incubated for 48 hrs under dark condition by microdilution broth assay; format: functional; details: CCM 4517, 48 h; summary of the method: as §1
[20] = system: Klebsiella pneumoniae; experiment: Antibacterial activity against Klebsiella pneumoniae D 11750/08 up to 500 uM incubated for 24 to 48 hrs under dark condition by microdilution broth assay; format: functional; summary of the method: as §1
[21] = system: Klebsiella pneumoniae; experiment: Antibacterial activity against ESBL positive Klebsiella pneumoniae J 14368/08 up to 500 uM incubated for 24 to 48 hrs under dark condition by microdilution broth assay; format: functional; summary of the method: as §1
[22] = system: Pseudomonas aeruginosa; experiment: Antibacterial activity against Pseudomonas aeruginosa CCM 1961 up to 500 uM incubated for 24 to 48 hrs under dark condition by microdilution broth assay; format: functional; summary of the method: as §1
[23] = system: Pichia kudriavzevii; experiment: Antifungal activity against Candida krusei E28 after 24 to 48 hrs hrs by microdilution broth assay; format: functional
Summary of the method: (§3)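 Broth microdilution per CLSI M27-A3 and M38-A2 in RPMI 1640 with glutamine, buffered to pH 7.0 with MOPS. Compounds are diluted in DMSO. Final inoculum is 5 × 10³ CFU/mL for yeasts and 0.5–5 × 10⁴ CFU/mL for moulds. Plates are incubated in the dark at 35 °C in humid air and read visually and/or at 540 nm after 24 and 48 h. MIC is ≥80% growth reduction (IC₈₀) for yeasts and ≥50% (IC₅₀) for filamentous fungi.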

[24] = system: Lichtheimia corymbifera; experiment: Antifungal activity against Absidia corymbifera 272 after 24 to 48 hrs hrs by microdilution broth assay; format: functional; summary of the method: as §3
[25] = system: Enterococcus; experiment: Antibacterial activity against Enterococcus sp. J 14365/08 incubated for 24 hrs under dark condition by microdilution broth assay; details: J 14365/08, 24 h
[26] = system: Enterococcus; experiment: Antibacterial activity against Enterococcus sp. J 14365/08 incubated for 48 hrs under dark condition by microdilution broth assay; details: J 14365/08, 48 h

Structure (SMILES)	MIC [1] [µM]	MIC [2] [µM]	MIC [3] [µM]	MIC [4] [µM]	MIC [5] [µM]	MIC [6] [µM]	MIC [7] [µM]	MIC [8] [µM]	MIC [9] [µM]	MIC [10] [µM]	solubility [11]	MIC95 [12] [µM]	MIC95 [13] [µM]	MIC95 [14] [µM]	MIC95 [15] [µM]	MIC95 [16] [µM]	MIC95 [17] [µM]	MIC95 [18] [µM]	MIC95 [19] [µM]	Activity [20]	further results
O=C(CN1C(=O)CSC1=S)Oc1ccccc1	1000 (≈ 267 µg/mL)	1000 (≈ 267 µg/mL)	1000 (≈ 267 µg/mL)	1000 (≈ 267 µg/mL)	500 (≈ 134 µg/mL)	1000 (≈ 267 µg/mL)	1000 (≈ 267 µg/mL)	500 (≈ 134 µg/mL)	1000 (≈ 267 µg/mL)	1000 (≈ 267 µg/mL)	Soluble	> 125	> 125	> 125	> 125	> 125	> 125	> 125	> 125	inactive	Activity [21]: inactive; Activity [22]: inactive; Activity [23]: inactive; Activity [24]: inactive; MIC95 [25]: 125 µM (≈ 33.4 µg/mL); MIC95 [26]: > 125 µM
O=C(O)CN1C(=O)/C(=C/c2cccc(O)c2)SC1=S	1000 (≈ 295 µg/mL)	1000 (≈ 295 µg/mL)	> 1000	> 1000	1000 (≈ 295 µg/mL)	1000 (≈ 295 µg/mL)	1000 (≈ 295 µg/mL)	500 (≈ 148 µg/mL)	1000 (≈ 295 µg/mL)	1000 (≈ 295 µg/mL)	Soluble	> 500	> 500	500 (≈ 148 µg/mL)	> 500	> 500	> 500	> 500	> 500	inactive	Activity [21]: inactive; Activity [22]: inactive; Activity [23]: inactive; Activity [24]: inactive; MIC95 [25]: 500 µM (≈ 148 µg/mL); MIC95 [26]: > 500 µM
O=C(CN1C(=O)CSC1=S)Nc1ccc([N+](=O)[O-])cc1	500 (≈ 156 µg/mL)	500 (≈ 156 µg/mL)	1000 (≈ 311 µg/mL)	1000 (≈ 311 µg/mL)	500 (≈ 156 µg/mL)	500 (≈ 156 µg/mL)	1000 (≈ 311 µg/mL)	500 (≈ 156 µg/mL)	500 (≈ 156 µg/mL)	1000 (≈ 311 µg/mL)	Soluble	500 (≈ 156 µg/mL)	500 (≈ 156 µg/mL)	500 (≈ 156 µg/mL)	500 (≈ 156 µg/mL)	250 (≈ 77.8 µg/mL)	250 (≈ 77.8 µg/mL)	> 500	> 500	inactive	Activity [21]: inactive; Activity [22]: inactive; Activity [23]: inactive; Activity [24]: inactive; MIC95 [25]: 250 µM (≈ 77.8 µg/mL); MIC95 [26]: 250 µM (≈ 77.8 µg/mL)
